This is a sample that favours compounds with a hit; in the whole collection about 2% have one here.
PLCb3 inh: inhibitors of human phospholipase C beta3 | Q01970 | Purified PLC-beta3, fluorogenic substrate, fluorescence | inhibition, % at 12.2 µM | 0.18% of 370,000 active; in the data active = inhibition above about 11%
Target sequence (Q01970 whole entry, looked up): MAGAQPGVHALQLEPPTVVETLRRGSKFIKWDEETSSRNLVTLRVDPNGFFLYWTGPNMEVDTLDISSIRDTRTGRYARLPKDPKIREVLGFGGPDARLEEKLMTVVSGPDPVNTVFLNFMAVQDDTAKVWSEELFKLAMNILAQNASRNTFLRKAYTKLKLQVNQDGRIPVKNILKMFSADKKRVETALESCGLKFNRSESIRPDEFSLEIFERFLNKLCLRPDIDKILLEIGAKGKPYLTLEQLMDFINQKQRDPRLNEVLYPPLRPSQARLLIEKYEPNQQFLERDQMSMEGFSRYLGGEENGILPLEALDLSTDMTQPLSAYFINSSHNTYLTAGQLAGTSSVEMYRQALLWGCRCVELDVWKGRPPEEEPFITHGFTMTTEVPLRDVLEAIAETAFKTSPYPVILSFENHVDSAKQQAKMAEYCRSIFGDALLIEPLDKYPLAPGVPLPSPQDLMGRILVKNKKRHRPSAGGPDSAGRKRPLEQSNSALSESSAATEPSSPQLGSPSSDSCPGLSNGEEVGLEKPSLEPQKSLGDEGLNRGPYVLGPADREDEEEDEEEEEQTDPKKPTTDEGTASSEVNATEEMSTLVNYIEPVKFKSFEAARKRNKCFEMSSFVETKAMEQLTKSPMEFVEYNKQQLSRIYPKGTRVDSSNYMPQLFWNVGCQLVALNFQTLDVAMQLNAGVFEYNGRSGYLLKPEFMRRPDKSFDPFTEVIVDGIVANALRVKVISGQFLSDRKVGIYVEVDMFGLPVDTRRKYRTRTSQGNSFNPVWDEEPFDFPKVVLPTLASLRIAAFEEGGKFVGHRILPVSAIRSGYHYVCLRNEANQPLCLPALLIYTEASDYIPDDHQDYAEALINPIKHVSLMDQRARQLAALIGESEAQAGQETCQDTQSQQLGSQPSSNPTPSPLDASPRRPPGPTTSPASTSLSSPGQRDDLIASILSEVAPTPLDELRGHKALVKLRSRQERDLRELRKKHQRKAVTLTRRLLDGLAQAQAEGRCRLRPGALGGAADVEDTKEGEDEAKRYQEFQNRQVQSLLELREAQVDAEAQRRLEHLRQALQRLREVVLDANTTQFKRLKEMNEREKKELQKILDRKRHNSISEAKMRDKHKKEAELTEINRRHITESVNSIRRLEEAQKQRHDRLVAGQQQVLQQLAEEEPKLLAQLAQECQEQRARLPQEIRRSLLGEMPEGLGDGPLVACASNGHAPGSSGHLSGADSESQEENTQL
VIM-2 inhibitor: inhibitors of Pseudomonas aeruginosa VIM-2 metallo-beta-lactamase. 0.89% of 290,000 active. AID 1527. inhibition, % at 5.6 µM. purified VIM-2, nitrocefin hydrolysis, epi-absorbance fluorescence;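 active = inhibition above the mean of all tested compounds plus 3 SD, cutoff set per screening run, cut at about 7.5% in these data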;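 note: red hydrolysis product quenches plate fluorescence so inhibitors raise well fluorescence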
PLC-gamma1 inh: blocks human PLC-gamma1 enzyme activity | P19174 | 0.84% of 370,000 active | inhibition, % at 12.2 µM | AID 720700 | purified PLC-gamma1, fluorogenic substrate, fluorescence; in the data active = inhibition above about 9.5%
IMP-1 inh: inhibitors of Pseudomonas aeruginosa IMP-1 metallo-beta-lactamase. purified IMP-1, nitrocefin hydrolysis, epi-absorbance fluorescence. AID 1556. inhibition, % at 5.6 µM. 0.45% of 290,000 active;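 active = inhibition above the mean plus 3 SD of all compounds in the same screening run, cut at about 4.5% in these data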
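System: purified recombinant IMP-1 beta-lactamase. Medium: Zinc- and detergent-supplemented HEPES buffer, pH 7.1. Compound: one 5.6 µM dose […]. Schedule: 15 min preincubation plus 25 min reaction at 25 °C. Technique: Epi-absorbance fluorescence, 480 nm excitation, 530 nm emission.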
PvdQ acylase: P. aeruginosa PvdQ acylase inhibition; inhibition, % at 10 µM; purified PvdQ acylase, fluorescence plate reader; 0.063% of 340,000 active; AID 488965; in the data active = inhibition above about 30%, passing the limit was not always enough
Of the large screens only hits and unclear results are named; the others gave an inactive call.

COc1ccc(S[C@]2(C(=O)N3CCOCC3)CC(=O)N(C(=O)C3CC3)[C@@H]2c2ccc(OC)cc2)cc1	none (no result: VIM-2 inhibitor, IMP-1 inh, PvdQ acylase)
O=[N+]([O-])c1ccc(-c2cccnc2)cc1	PvdQ acylase 49 (no result: VIM-2 inhibitor, IMP-1 inh)
COc1ccc(S(=O)(=O)Nc2ccc3c(c2)C(=O)N([C@@H](C)CO)C[C@H](C)[C@H](CN(C)S(=O)(=O)c2ccc(F)cc2)O3)cc1	none (no result: VIM-2 inhibitor, IMP-1 inh)
COc1cccc(-c2cc(C(F)(F)F)nc(-n3cc(C)cn3)n2)c1	none
CN(c1ccccc1)c1ccc(/C=C(\CCC(=O)O)c2nc3ccccc3s2)cc1[N+](=O)[O-]	none
CC(C1=CCCCC1)c1cnn(C)c1 (centres undefined)	none (no result: VIM-2 inhibitor, IMP-1 inh, PvdQ acylase)
CC(C)c1cc(NCC2CCCO2)n2c(nc3ccccc32)c1C#N (centres undefined)	VIM-2 inhibitor 9.9
S=c1nc[nH]c2c1sc1nc(-c3ccccc3)c3c(c12)CCCC3	IMP-1 inh 16
COCC(=O)Oc1c(S(=O)(=O)c2ccc(C)cc2)c(C)nn1-c1ccccc1	PvdQ acylase 34
CCN(CC)C(=O)C1=C(C)N(CCCN2CCCC2=O)C(=O)C(CC(=O)NCc2ccco2)C1 (centres undefined)	none (no result: VIM-2 inhibitor, IMP-1 inh, PvdQ acylase)
Cc1oc2c(C)c3oc(=O)c(CCC(=O)NCCCN4CCCC4=O)c(C)c3cc2c1C	none
Cc1ccc2nc(N=C(N)N)nc(C)c2c1	VIM-2 inhibitor 11
CCOC(=O)c1cnc2c(C)cc(C)cc2c1NCCCN1CCOCC1	VIM-2 inhibitor 9.6
O=C1C2C(c3ccccc3)C=CC(c3ccccc3)C2C(=O)N1c1cccnc1 (centres undefined)	IMP-1 inh 6.2
CCCCCC[C@@H](CC)CN(C(=O)Oc1ccccc1)c1ccccc1	none (no result: VIM-2 inhibitor, IMP-1 inh, PvdQ acylase)
COC(=O)c1ccc(S(=O)(=O)N2CCC(NC(=O)CCc3ccccc3)CC2)cc1	none (no result: VIM-2 inhibitor, IMP-1 inh, PvdQ acylase)
CC1CCN(S(=O)(=O)c2cn(CC(=O)Nc3ccc(OC(F)(F)F)cc3)cn2)CC1	IMP-1 inh 8.8
O=C(OCCN1CCN(C2CN(Cc3cn(Cc4ccccc4C(F)(F)F)nn3)S(=O)(=O)C2)CC1)c1cc2ccccc2o1 (centres undefined)	none (no result: VIM-2 inhibitor, IMP-1 inh, PvdQ acylase)
Cn1cc(CCOCc2ccccn2)c2ccccc21	none (no result: VIM-2 inhibitor, IMP-1 inh, PvdQ acylase)
Cc1cc(=O)oc2cc(NC(=O)c3ccc(OC(F)F)cc3)ccc12	IMP-1 inh 8.7
O=C(Nc1ccc(N2CCCCC2)cc1)c1cccnc1	none
Cn1c(C(=O)N2CCCCCC2)cc2c(=O)n(C)c3ccccc3c21	VIM-2 inhibitor 8.2
CC1(C(=O)NC2CCCC2)CCC(=O)N1Cc1ccccc1 (centres undefined)	none
COc1ccc(-c2cc(C(=O)OCC(=O)N(C)C)c3ccccc3n2)cc1	IMP-1 inh 4.7
NC(=O)c1ccc(-n2nnnc2SCC(=O)c2ccc(O)c(O)c2)cc1	VIM-2 inhibitor 11
C[C@@H]1CCN(C2CC2)S(=O)(=O)c2ccc(N3CCC[C@@H]3CO)cc2O1	none (no result: VIM-2 inhibitor, IMP-1 inh, PvdQ acylase)
O=C(CSc1nnc(NC(=O)c2cccc(Cl)c2)s1)NCC1CCCO1 (centres undefined)	VIM-2 inhibitor 8.6
CN(C)c1ccc(/C=N\NC(=O)c2cccc(S(=O)(=O)N(C)C)c2)cc1	none (no result: VIM-2 inhibitor, IMP-1 inh, PvdQ acylase)
COc1cccc(Cn2c(=O)c3ccccc3n3nc(C)cc23)c1	VIM-2 inhibitor 9.1
Cc1ccc(C2(c3ccc(C)cc3)CC2C(=O)Nc2ccc([N+](=O)[O-])cc2O)cc1 (centres undefined)	PLCb3 inh 12
Cc1c(CCC(=O)NCCCn2ccnc2)c(=O)oc2c(C)c3occ(C(C)(C)C)c3cc12	VIM-2 inhibitor 8.1
NS(=O)(=O)c1ccc(N/N=C/c2ccc(C(=O)O)cc2)c([N+](=O)[O-])c1	none
Cc1cc([N+](=O)[O-])nn1CC(=O)Nc1nccs1	none
COc1ccc(C(=S)N2CCCCCC2)cc1	PLC-gamma1 inh 9.9
Cc1csc(NC(=O)CSc2nc3ccccc3s2)n1	IMP-1 inh 4.6
CCN(CC)CC(=O)Nc1cccc2c1C(=O)c1ccccc1C2=O	none
Nc1cccc2[nH]c(C(F)(F)F)nc12	IMP-1 inh 15
COc1ccc(OCC(=O)NNC(=O)Cc2coc3cc(OC)ccc23)cc1	IMP-1 inh 5.6
O=C(Nc1ccc(-c2cn3ccccc3n2)cc1)c1cccs1	IMP-1 inh 6.4
Cn1c(C(=O)NCCN2CCOCC2)cc2c(=O)n(C)c3ccccc3c21	VIM-2 inhibitor 13
COc1ccc(CC(=O)Nc2ccc(-c3cn4ccccc4n3)cc2)cc1	none
CCOc1c(Cl)cc(C(=O)Nc2ccccc2-c2ccccc2)cc1Cl	none
O=C(OC1CCN(c2ncc(C(F)(F)F)cc2Cl)CC1)c1cccc(C(F)(F)F)c1	none
CC(C)Oc1ccc(Nc2ncnc3ccccc23)cc1	PvdQ acylase 31
Cc1cc(C)cc(N2C(=O)CC(Sc3nnnn3-c3ccccc3)C2=O)c1 (centres undefined)	IMP-1 inh 7.2
CCN=C1S/C(=C\c2cc(OCC)c(O)cc2Br)C(=O)N1CC	VIM-2 inhibitor 7.8
O=C(CSc1nnc(-c2ccc(Cl)cc2)n1Cc1ccco1)Nc1ccc(S(=O)(=O)Nc2nccs2)cc1	none (no result: VIM-2 inhibitor, IMP-1 inh, PvdQ acylase)
COC(=O)C1CN(Cc2ccc(OC)cc2)CCS(=O)(=O)N1Cc1ccc(C(F)(F)F)cc1 (centres undefined)	none (no result: VIM-2 inhibitor, IMP-1 inh, PvdQ acylase)
COc1ccc(CN(C)C(C#Cc2ccccc2)Cc2ccccc2)c(OC)c1 (centres undefined)	none (no result: VIM-2 inhibitor, IMP-1 inh, PvdQ acylase)
COc1ccc(C(=O)c2cn[nH]c2-c2cc(C)ccc2O)cc1	none
COC(=O)C1CN(Cc2ccc(F)cc2)CCS(=O)(=O)N1Cc1cn(Cc2ccc(Cl)cc2)nn1 (centres undefined)	none (no result: VIM-2 inhibitor, IMP-1 inh, PvdQ acylase)
Cc1nc2ccccn2c1C(=O)N/N=C/c1ccc2c(c1)OCO2	none
O=C(NCCNC(=O)c1cc(OCC(F)(F)F)ccc1OCC(F)(F)F)Nc1cccc(C(F)(F)F)c1	IMP-1 inh 7.0
COCCCn1c(C(=O)NCCN2CCOCC2)cc2c(=O)n3cccc(C)c3nc21	VIM-2 inhibitor 9.4
CCCCN(CC)CCNC(=O)c1cc2c(=O)[nH]c3ccc(C)cc3c2s1	VIM-2 inhibitor 8.3
COc1cc(NCCCCCCCN)c2ncccc2c1	VIM-2 inhibitor 7.8 (no result: PLCb3 inh, PLC-gamma1 inh)
N#CC1=C(S)N(c2ccccc2)C(c2ccc(-c3cc(Cl)ccc3Cl)o2)NC1=O (centres undefined)	none
Cc1ccc([C@H](C)NC(=O)C2=C(N)N(S(=O)(=O)c3ccc(C)cc3)C(C(=O)c3ccccc3)C2c2ccccc2Cl)cc1 (some centres undefined)	none (no result: VIM-2 inhibitor, IMP-1 inh, PvdQ acylase)
Cc1ccc(-c2nnc(SCC(=O)Nc3ccc4c(c3)OCCO4)n2-c2ccc(Cl)cc2)cc1	none (no result: VIM-2 inhibitor, IMP-1 inh, PvdQ acylase)
O=C(NCCc1ccc(Cl)cc1)C1CCN(S(=O)(=O)c2cccs2)CC1	none
c1nc(NCC2CCCCO2)c2cc(-c3ccc4c(c3)OCO4)ccc2n1 (centres undefined)	none (no result: VIM-2 inhibitor, IMP-1 inh, PvdQ acylase)
O=CN(c1ccccc1)c1ccc2ccccc2c1	PvdQ acylase 79
O=C(NCC(c1ccccc1)c1ccccc1)[C@H](Cc1ccccc1)NC1(C(=O)NC2CCCCC2)CCCC1	none (no result: VIM-2 inhibitor, IMP-1 inh, PvdQ acylase)
Cc1ccc(N=C2NC(=O)/C(=C/C=C/c3ccco3)S2)cc1	none

Assay outcomes deposited in PubChem by several laboratories.
